Active and inactive are the calls of the source. No cut-off for these calls is given here.
What was measured:
[1] = Drug level in mouse brain after 2 hrs; assay type: ADME, tissue-based; conditions: read-out: Drug uptake
How it was run: (§1)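 [18F]-labelled ligands, HPLC-purified to >97% radiochemical purity, given by injection to normal mice. Brain radioactivity measured at 2 min, 2 h and 3 h after injection. Expressed as % injected dose per gram of tissue.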

[2] = Partition coefficient, log P of the compound; assay type: physicochemical; conditions: octanol/water
How it was run: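 Partition coefficient measured for the HPLC-purified [18F]-radiolabelled ligands at pH 7.4. Reported as log P.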

[3] = Drug level in mouse brain after 2 mins; assay type: ADME, tissue-based; conditions: read-out: Drug uptake; how it was run: as §1
[4] = Drug level in mouse brain after 3 hrs; assay type: ADME, tissue-based; conditions: read-out: Drug uptake; how it was run: as §1
[5] = target: T1, Amyloid-beta precursor protein (Homo sapiens, UniProt P05067); test: Binding affinity to beta-amyloid in gray matter of AD patent brain; assay type: tissue-based; conditions: tested as the 18F-labelled form
[6] = target: T1, Amyloid-beta precursor protein; test: Displacement of [125I]IMPY from beta-amyloid plaques in AD patient brain
How it was run: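 Competition binding against the radioligand [125I]IMPY (6-iodo-2-(4'-dimethylamino-)phenylimidazo[1,2-a]pyridine). Tissue: homogenates of postmortem AD brain. Reported as Ki.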

T1 sequence (P05067 whole entry): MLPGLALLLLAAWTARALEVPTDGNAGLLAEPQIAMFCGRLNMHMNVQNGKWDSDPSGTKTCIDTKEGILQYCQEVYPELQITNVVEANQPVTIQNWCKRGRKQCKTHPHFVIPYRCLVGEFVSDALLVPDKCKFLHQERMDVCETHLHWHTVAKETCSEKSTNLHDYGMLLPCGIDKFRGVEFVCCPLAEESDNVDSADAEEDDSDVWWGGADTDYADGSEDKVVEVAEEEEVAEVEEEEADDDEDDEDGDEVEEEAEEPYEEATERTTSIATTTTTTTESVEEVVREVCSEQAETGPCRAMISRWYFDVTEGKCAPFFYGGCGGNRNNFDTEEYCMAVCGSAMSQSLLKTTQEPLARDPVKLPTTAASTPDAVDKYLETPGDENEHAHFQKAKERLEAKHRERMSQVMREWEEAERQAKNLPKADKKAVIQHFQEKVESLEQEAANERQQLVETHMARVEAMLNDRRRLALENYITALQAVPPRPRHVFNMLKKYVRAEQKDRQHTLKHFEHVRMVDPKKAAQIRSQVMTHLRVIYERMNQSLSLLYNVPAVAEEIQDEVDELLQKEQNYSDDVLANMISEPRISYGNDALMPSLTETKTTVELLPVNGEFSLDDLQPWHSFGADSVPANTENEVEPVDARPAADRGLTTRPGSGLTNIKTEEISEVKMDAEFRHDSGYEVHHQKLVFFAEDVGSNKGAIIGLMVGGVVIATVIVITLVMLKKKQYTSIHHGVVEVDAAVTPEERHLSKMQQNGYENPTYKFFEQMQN

| tissue uptake at 2 h [1] | logP [2] | tissue uptake at 2 min [3] | tissue uptake at 3 h [4] | Activity [5] | Ki [6] | SMILES |
| --- | --- | --- | --- | --- | --- | --- |
| 1.71 %ID/g | 2.95 | 4.5 %ID/g | – | – | – | [18F]CCOCCOCCOc1ccc(C#Cc2ccc3c(c2)CCN3)cc1 |
| – | 2.56 | 2.43 %ID/g | 2.1 %ID/g | – | – | [18F]CCOCCOCCOc1ccc(C#Cc2ccc3[nH]ccc3c2)cc1 |
| – | – | – | – | Active | 4 nM | FCCOCCOCCOc1ccc(C#Cc2ccc3c(c2)CCN3)cc1 |
| – | – | – | – | Active | 1.5 nM | FCCOCCOCCOc1ccc(C#Cc2ccc3[nH]ccc3c2)cc1 |

Reference: ChEMBL document CHEMBL1140038, “Synthesis and evaluation of indolinyl- and indolylphenylacetylenes as PET imaging agents for beta-amyloid plaques” (Bioorg Med Chem Lett, 2008)
